Data from ChEMBL document CHEMBL1759933, “Synthesis, human monoamine oxidase inhibitory activity and molecular docking studies of 3-heteroarylcoumarin derivatives” (Eur J Med Chem, 2011).

Key:
[1] = biological target: T1, Amine oxidase [flavin-containing] A (Homo sapiens, UniProt P21397); experiment: Inhibition of human recombinant MAO-A expressed in BTI-TN-5B1-4 cells assessed as H2O2 production using para-tyramine substrate by fluorimetric method; format: cell-based
T1 sequence (P21397 whole entry): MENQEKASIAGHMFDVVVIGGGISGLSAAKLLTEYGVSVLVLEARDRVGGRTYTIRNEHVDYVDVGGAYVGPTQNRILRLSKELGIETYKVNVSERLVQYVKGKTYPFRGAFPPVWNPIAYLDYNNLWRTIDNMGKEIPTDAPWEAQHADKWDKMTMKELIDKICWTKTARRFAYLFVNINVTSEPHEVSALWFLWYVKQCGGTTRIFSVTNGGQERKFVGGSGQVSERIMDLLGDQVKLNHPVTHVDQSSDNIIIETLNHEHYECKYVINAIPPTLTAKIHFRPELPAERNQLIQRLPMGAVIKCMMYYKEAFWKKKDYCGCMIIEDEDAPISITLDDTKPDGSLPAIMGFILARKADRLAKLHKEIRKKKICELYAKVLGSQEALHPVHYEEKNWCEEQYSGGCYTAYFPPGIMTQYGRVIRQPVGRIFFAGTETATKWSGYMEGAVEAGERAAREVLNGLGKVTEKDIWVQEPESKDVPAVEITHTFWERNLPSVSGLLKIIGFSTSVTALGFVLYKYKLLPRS

Homo sapiens = organism: Homo sapiens; experiment: Selectivity index, ratio of IC50 for human recombinant MAO-A to IC50 for human recombinant MAO-B
How it was run: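 SI is IC50(hMAO-A)/IC50(hMAO-B), from IC50s measured by Amplex Red/HRP fluorimetry of p-tyramine-driven H2O2 with baculovirus-expressed human isoforms (mean of five experiments each). Where no MAO-A IC50 was reached, the highest concentration tested was taken as that IC50.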

[2] = biological target: T2, Amine oxidase [flavin-containing] B (Homo sapiens, UniProt P27338); experiment: Inhibition of human recombinant MAO-B expressed in BTI-TN-5B1-4 cells assessed as H2O2 production using para-tyramine substrate by fluorimetric method; format: cell-based
T2 sequence (P27338 whole entry): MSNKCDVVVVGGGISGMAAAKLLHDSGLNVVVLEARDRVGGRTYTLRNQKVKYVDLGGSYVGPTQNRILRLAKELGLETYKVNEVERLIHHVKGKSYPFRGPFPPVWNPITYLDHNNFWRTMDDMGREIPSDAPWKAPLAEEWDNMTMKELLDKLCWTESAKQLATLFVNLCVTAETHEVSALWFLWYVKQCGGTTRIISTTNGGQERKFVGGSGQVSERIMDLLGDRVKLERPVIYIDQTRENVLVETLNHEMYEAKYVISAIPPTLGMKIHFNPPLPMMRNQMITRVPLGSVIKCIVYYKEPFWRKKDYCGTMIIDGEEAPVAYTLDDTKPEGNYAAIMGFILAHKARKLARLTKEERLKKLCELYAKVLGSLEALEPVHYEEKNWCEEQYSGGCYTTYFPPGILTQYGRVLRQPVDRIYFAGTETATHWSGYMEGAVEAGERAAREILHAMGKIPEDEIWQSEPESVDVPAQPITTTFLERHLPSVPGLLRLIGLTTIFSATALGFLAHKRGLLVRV

[3] = biological target: T1, Amine oxidase [flavin-containing] A; experiment: Inhibition of human recombinant MAO-A expressed in BTI-TN-5B1-4 cells assessed as H2O2 production using para-tyramine substrate at 100 uM by fluorimetric method; format: cell-based; conditions: bti-tn-5b1-4, 100 µM
[4] = biological target: T2, Amine oxidase [flavin-containing] B; experiment: Inhibition of human recombinant MAO-B expressed in BTI-TN-5B1-4 cells assessed as H2O2 production using para-tyramine substrate at 100 uM by fluorimetric method; format: cell-based; conditions: bti-tn-5b1-4, 100 µM

IC50 [1] [µM] | Ratio IC50 (Homo sapiens) | IC50 [2] [µM] | inhibition (INH) [3] | inhibition (INH) [4] | Structure (SMILES)
4.16 | > 75 | 0.0556 |  |  | COc1ccc2cc(-c3ccsc3)c(=O)oc2c1
 | > 158 | 0.634 | Not Active |  | COc1ccc2oc(=O)c(-c3cccs3)cc2c1
 |  |  | Not Active | Not Active | COc1cc(OC)c2cc(-c3cccs3)c(=O)oc2c1
 |  |  | Not Active | Not Active | COc1ccc2oc(=O)c(-c3c[nH]c4ccccc34)cc2c1
 | > 428 | 0.234 | Not Active |  | COc1ccc2oc(=O)c(-c3ccsc3)cc2c1
 | > 7.5 | 13.3 | Not Active |  | O=c1oc2ccccc2cc1-c1ccsc1
 |  |  | Not Active | Not Active | COc1cc(OC)c2cc(-c3c[nH]c4ccccc34)c(=O)oc2c1
 | > 15 | 6.37 | Not Active |  | O=c1oc2ccccc2cc1-c1cccs1
 | > 52 | 1.92 | Not Active |  | O=c1oc2ccccc2cc1-c1c[nH]c2ccccc12
 |  |  | Not Active | Not Active | COc1cc(OC)c2cc(-c3ccsc3)c(=O)oc2c1
9.67 | > 210 | 0.046 |  |  | COc1ccc2cc(-c3c[nH]c4ccccc34)c(=O)oc2c1
 | > 380 | 0.263 | Not Active |  | COc1ccc2cc(-c3cccs3)c(=O)oc2c1
